Assay results published in PubChem BioAssay.
The source made the active and inactive calls.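 Rule for the calls, unless noted: active = viability at or below 10% of carrier control in both of two separate runs; inconclusive = viability at or below 10% in only one of the two runs; inactive = the rest.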

Assays:
[1] = reducers of endogenous Her2 protein level, primary screen, SKBR3 breast tumor cells, AlphaScreen, ATP viability (AID 461;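 active = Her2 level under about 52% in both replicate screens, with viability over 70% of control, limit read from the data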;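 for Her2 level: lower value means less Her2 protein in the cells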;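 for viability: percent of carrier control wells set as 100% viability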); details: 18-24 h, measured here: SKBR3 viability, ATP luminescence, at 10 µM
[2] = biological target: Receptor tyrosine-protein kinase erbB-2 (Homo sapiens) (UniProt P04626); assay: as above; details: 18-24 h, at 10 µM, stronger effect = lower value
Receptor tyrosine-protein kinase erbB-2 (Homo sapiens), sequence (P04626 whole entry, looked up): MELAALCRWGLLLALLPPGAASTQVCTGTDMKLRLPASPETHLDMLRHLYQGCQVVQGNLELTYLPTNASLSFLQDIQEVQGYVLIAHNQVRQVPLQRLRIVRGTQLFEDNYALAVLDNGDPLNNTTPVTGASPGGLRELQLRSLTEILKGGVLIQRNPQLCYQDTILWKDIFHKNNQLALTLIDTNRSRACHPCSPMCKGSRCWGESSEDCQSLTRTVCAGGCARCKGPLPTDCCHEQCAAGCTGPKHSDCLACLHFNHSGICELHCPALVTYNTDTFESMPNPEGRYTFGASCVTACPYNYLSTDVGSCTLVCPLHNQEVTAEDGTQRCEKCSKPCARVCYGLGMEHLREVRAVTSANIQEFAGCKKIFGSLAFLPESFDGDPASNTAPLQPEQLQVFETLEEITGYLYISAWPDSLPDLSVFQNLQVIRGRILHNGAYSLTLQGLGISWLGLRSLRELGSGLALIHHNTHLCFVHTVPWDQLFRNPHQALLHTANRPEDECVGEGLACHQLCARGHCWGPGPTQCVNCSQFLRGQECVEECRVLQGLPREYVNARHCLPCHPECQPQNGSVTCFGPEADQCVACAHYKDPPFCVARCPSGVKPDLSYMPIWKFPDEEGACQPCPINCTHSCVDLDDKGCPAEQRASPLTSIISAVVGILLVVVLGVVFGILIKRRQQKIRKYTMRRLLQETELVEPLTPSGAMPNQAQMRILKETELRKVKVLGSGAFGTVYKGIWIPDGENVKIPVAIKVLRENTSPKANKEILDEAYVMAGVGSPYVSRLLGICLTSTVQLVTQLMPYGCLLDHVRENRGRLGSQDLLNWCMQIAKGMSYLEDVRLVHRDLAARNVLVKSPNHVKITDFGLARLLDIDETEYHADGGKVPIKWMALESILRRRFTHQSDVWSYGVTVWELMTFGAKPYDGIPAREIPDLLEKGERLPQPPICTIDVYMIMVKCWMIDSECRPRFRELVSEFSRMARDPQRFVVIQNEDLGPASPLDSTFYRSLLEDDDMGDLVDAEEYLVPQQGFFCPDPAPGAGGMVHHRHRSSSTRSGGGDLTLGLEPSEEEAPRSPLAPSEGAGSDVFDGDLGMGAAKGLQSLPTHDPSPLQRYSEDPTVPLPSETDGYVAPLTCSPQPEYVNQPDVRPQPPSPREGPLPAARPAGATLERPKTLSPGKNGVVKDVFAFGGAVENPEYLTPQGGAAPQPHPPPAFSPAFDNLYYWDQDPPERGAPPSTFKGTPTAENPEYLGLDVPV

[3] = SK-BR-3 cell growth inhibitors, pilot screen, 24 h, human (AID 572); details: SK-BR-3 viability, CellTiter-Glo luminescence, at 10 µM, stronger effect = lower value;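 note: compound exposure lasted between 18 and 24 h rather than exactly 24 h; 100% = carrier-treated control wells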
[4] = HUVEC growth inhibition – cell-based, human, primary screen (AID 575;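 active = viability at or below 30% in both replicate assays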;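 note: 100% = median of untreated cell wells with 0.1% DMSO on each plate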); details: HUVEC proliferation, CellTiter-Glo luminescence, 72 h; at 10 µM; stronger effect = lower value
Method in brief: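 Test system – primary HUVEC, no more than 12 passages · Dosing – one dose, 10 µM final, 0.1% DMSO · Times – 72 h treatment at 37 °C · Measured by – ATP-based CellTiter-Glo luminescent read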

[5] = growth inhibitors of H69AR lung tumor, primary screen, human, duplicate replicates (AID 580;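 active = viability at or under a set limit in both replicates, limit being median viability minus 3 SD, cut at about 48% in these data, passing the limit was not always enough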;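 note: 100% = mean luminescence of untreated wells and 0% = no signal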); details: H69AR lung tumor cells viability, ATP luminescence, 72 h; at 10 µM; stronger effect = lower value
[6] = reversal of MRP1-mediated doxorubicin resistance, pilot screen, H69AR cells, doxorubicin co-treatment (AID 601;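 active = viability loss from added drug above about 55%, and viability with drug at most 40%, in both replicates, limit read from the data, passing the limit was not always enough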); details: CellTiter-Glo, 72 h, at 10 µM; for differential viability (reversal): stronger effect = higher value
[7] = 384-well plate pilot, post-Golgi transport modulator project, inhibition of yeast transport mutant growth (AID 636; in the data active = inhibition above about 31%); details: absorbance 615 nm, about 18 h, stronger effect = higher value
[8] = growth suppression of yeast trafficking mutant, preliminary HTS, modulators of trafficking downstream of Golgi apparatus project, 1536-format plate, OD 615 nm (AID 637; in the data active = inhibition above about 30%); details: yeast transport mutant growth, absorbance 615 nm, 18 h; stronger effect = higher value
[9] = H69AR cells + 2 uM doxorubicin, measured here: viability with 2 uM doxorubicin, stronger effect = lower value
[10] = H69AR cells, compound alone cytotoxicity

| Structure (SMILES) | viability [1] | Her2 level [2] | viability [3] | viability [4] | viability [5] | differential viability (reversal) ([6]; H69AR cells + 2 uM doxorubicin) | viability [6, 9] | viability [6, 10] | inhibition [7] | inhibition [8] |
| --- | --- | --- | --- | --- | --- | --- | --- | --- | --- | --- |
| Cn1c(SCC(=O)Nc2ccc3c(c2)oc2ccccc23)nnc1-c1ccccc1 | 83% | 75.5% (inactive) | 83% (inactive) | 53.1% (inactive) | 69.4% (inactive) | -7.74% (inactive) | 77.1% | 69.4% | -5.73% (inactive) | 5.9% (inactive) |
| COc1ccc(CNC(=O)CCc2nc(-c3ccccc3F)no2)c(OC)c1 | 80% | 95% (inactive) | 80% (inactive) | 90% (inactive) | 95.9% (inactive) | 3.65% (inactive) | 92.2% | 95.9% | -4.08% (inactive) | -0.17% (inactive) |
| O=C(COc1ccc(Cl)cc1)Nc1nc(-c2cccs2)cs1 | 96% | 74.5% (inactive) | 96% (inactive) | 79.9% (inactive) | 77.5% (inactive) | -7.15% (inactive) | 84.6% | 77.5% | 3.55% (inactive) | 0.18% (inactive) |
| O=C(c1ccc2c(c1)c(=O)oc1ccccc12)N1CCCCC1 | 109% | 86% (inactive) | 109% (inactive) | 98.6% (inactive) | 101% (inactive) | 14.1% (inactive) | 87.3% | 101% | -2.11% (inactive) | 3.17% (inactive) |
| CCS(=O)(=O)N1CCCC(C(=O)NCc2ccccc2Cl)C1 (stereo not given) | 90% | 110% (inactive) | 90% (inactive) | 99.1% (inactive) | 94.7% (inactive) | 5.79% (inactive) | 88.9% | 94.7% | -7.6% (inactive) | -3.61% (inactive) |
| O=C(CN1C(=O)CC(c2ccco2)Sc2ccccc21)Nc1ccccc1F (stereo not given) | 82.5% | 82% (inactive) | 82.5% (inactive) | 72.2% (inactive) | 84.3% (inactive) | 3.75% (inactive) | 80.6% | 84.3% | 0% (inactive) | -0.83% (inactive) |
| Cc1ccc(-c2nn(C)c(=O)c3ccccc23)cc1S(=O)(=O)N1CCOCC1 | 77% | 83% (inactive) | 77% (inactive) | 83.8% (inactive) | 92.8% (inactive) | 16% (inactive) | 76.8% | 92.8% | -5.07% (inactive) | -3.06% (inactive) |
| O=S(=O)(Nc1ncccn1)c1ccc(Nc2ncnc3ccccc23)cc1 | 97.5% | 93% (inactive) | 97.5% (inactive) | 81.2% (inactive) | 95.7% (inactive) | 1.15% (inactive) | 94.5% | 95.7% | -7.57% (inactive) | 3.11% (inactive) |
| CCOC(=O)c1oc2ccccc2c1NC(=O)COC | 108% | 91.5% (inactive) | 108% (inactive) | 99.5% (inactive) | 102% (inactive) | 9.07% (inactive) | 93.2% | 102% | -4.73% (inactive) | -3.93% (inactive) |
| Cc1ccc(S(=O)(=O)NCCCCC(NC(=O)OC(C)(C)C)C(=O)O)cc1 (stereo not given) (tested in a mixture with another compound) | 91.5% | 92.5% (inactive) | 91.5% (inactive) | 125% (inactive) | 104% (inactive) | 7.71% (inactive) | 96.8% | 104% | -3.68% (inactive) | 8.52% (inactive) |
| N#CCCN(C(=O)Nc1ccc(Cl)cc1)c1ccccc1 | 94% | 111% (inactive) | 94% (inactive) | 113% (inactive) | 105% (inactive) | 9.02% (inactive) | 95.5% | 105% | -2% (inactive) | 0% (inactive) |
| Nc1nc(N)nc(-c2ccccc2)n1 | 97.5% | 106% (inactive) | 97.5% (inactive) | 107% (inactive) | 99.8% (inactive) | 4.35% (inactive) | 95.4% | 99.8% | -1.05% (inactive) | -0.16% (inactive) |
| CN(C(=O)CSc1nc2c(c(=O)[nH]1)CCCC2)C1CCCCC1 | 95% | 105% (inactive) | 95% (inactive) | 77.1% (inactive) | 93.3% (inactive) | 1.09% (inactive) | 92.2% | 93.3% | -1.97% (inactive) | -8.89% (inactive) |
| Cc1cccc(C2c3c(n(C)c(=O)n(C)c3=O)N=C3c4ccccc4C(=O)C32)c1 (stereo not given) | 101% | 82.5% (inactive) | 101% (inactive) | 43.8% (inactive) | 24.3% (active) | -9.63% (inactive) | 34% | 24.3% | -7.47% (inactive) | 0.32% (inactive) |
| Cn1c(SCC(=O)Nc2ccc3c(c2)OCO3)nnc1-c1cnccn1 | 106% | 82.5% (inactive) | 106% (inactive) | 93.5% (inactive) | 94.6% (inactive) | 6.5% (inactive) | 88.1% | 94.6% | -6.05% (inactive) | 2.33% (inactive) |
| CCOC(=O)N1CCN(S(=O)(=O)c2cc(Cl)c(OC)cc2Cl)CC1 | 85% | 102% (inactive) | 85% (inactive) | 108% (inactive) | 91.1% (inactive) | -0.21% (inactive) | 91.3% | 91.1% | -2.24% (inactive) | -4.92% (inactive) |

| Structure (SMILES) | viability [1] | Her2 level [2] | viability [3] | viability [4] | viability [5] | differential viability (reversal) ([6]; H69AR cells + 2 uM doxorubicin) | viability [6, 9] | viability [6, 10] | inhibition [7] | inhibition [8] |
| --- | --- | --- | --- | --- | --- | --- | --- | --- | --- | --- |
| CCC(Sc1ccc(C(=O)O)cc1)C(=O)O (stereo not given) | 86.5% | 96% (inactive) | 86.5% (inactive) | 95.2% (inactive) | 93.9% (inactive) | 3.74% (inactive) | 90.2% | 93.9% | -1.97% (inactive) | -10% (inactive) |
| COc1ccc(-c2ccc(-c3nnc(-c4ccncc4)o3)cc2)cc1 | 130% | 103% (inactive) | 130% (inactive) | 119% (inactive) | 96.3% (inactive) | 6.73% (inactive) | 89.5% | 96.3% | -5.87% (inactive) | 0% (inactive) |
| CCCOC(=O)c1[nH]c2c(c1C)C(=O)CC(c1ccc(OC)c(OC)c1)C2 (stereo not given) | 99% | 151% (inactive) | 99% (inactive) | 84.7% (inactive) | 96% (inactive) | 0.765% (inactive) | 95.3% | 96% | 2.63% (inactive) | -11.2% (inactive) |
| CN(C)c1ccc(NC(=O)CSCc2nc3c(nnn3Cc3ccc(F)cc3)c(=O)[nH]2)cc1 | 89.5% | 83.5% (inactive) | 89.5% (inactive) | 110% (inactive) | 94% (inactive) | 4.32% (inactive) | 89.7% | 94% | -6.49% (inactive) | 0% (inactive) |
| CCN(CC)c1ccc(NC(=O)c2[nH]c(C)c(C(C)=O)c2C)c(C)c1 | 92.5% | 91% (inactive) | 92.5% (inactive) | 93.1% (inactive) | 74.8% (inactive) | -1.04% (inactive) | 75.9% | 74.8% | -0.39% (inactive) | -8.06% (inactive) |
| O=C(O)C1C2C=CC(O2)C1C(=O)NCc1ccc(Cl)cc1 (stereo not given) | 107% | 94.5% (inactive) | 107% (inactive) | 105% (inactive) | 104% (inactive) | 7.33% (inactive) | 96.6% | 104% | -5.87% (inactive) | 2.58% (inactive) |
| Cn1c(=O)oc2cc(S(=O)(=O)N3CCC(C(=O)Nc4ccc(OC(F)(F)F)cc4)CC3)ccc21 | 137% | 98.5% (inactive) | 137% (inactive) | 91.4% (inactive) | 33% (active) | -4.57% (inactive) | 37.5% | 33% | -5.92% (inactive) | 0.18% (inactive) |
| Nc1nnn(Cc2ccccc2)n1 | 93.5% | 92% (inactive) | 93.5% (inactive) | 100% (inactive) | 119% (inactive) | 22.1% (inactive) | 97.3% | 119% | -5.21% (inactive) | -6.98% (inactive) |
| CCOc1ccccc1CN1C(=O)c2ccccc2C1C(=O)NCC1CCCO1 (stereo not given) | 104% | 104% (inactive) | 104% (inactive) | 98.3% (inactive) | 101% (inactive) | -4.52% (inactive) | 105% | 101% | -1.47% (inactive) | -0.32% (inactive) |
| CS(=O)(=O)N1CCCC(C(=O)NCCCN2CCc3ccccc3C2)C1 (stereo not given) | 93% | 102% (inactive) | 93% (inactive) | 102% (inactive) | 95.1% (inactive) | 7.38% (inactive) | 87.8% | 95.1% | -0.91% (inactive) | -8.89% (inactive) |
| Cc1cc(C)cc(NC(=O)CCNS(=O)(=O)c2ccc3c(c2)oc(=O)n3C)c1 | 118% | 112% (inactive) | 118% (inactive) | 95.8% (inactive) | 94.9% (inactive) | -2.07% (inactive) | 97% | 94.9% | -6.16% (inactive) | 1.75% (inactive) |
| N=c1c(C(=O)NCc2ccc3c(c2)OCO3)cc2c(=O)n3ccccc3nc2n1Cc1cccnc1 | 73.5% | 68% (inactive) | 73.5% (inactive) | 87% (inactive) | 78.8% (inactive) | -0.53% (inactive) | 79.3% | 78.8% | -2.47% (inactive) | -2.3% (inactive) |
| Cc1ccc(NC(=O)c2ccccc2O)cc1 | 93.5% | 87.5% (inactive) | 93.5% (inactive) | 86.9% (inactive) | 89.2% (inactive) | -0.22% (inactive) | 89.4% | 89.2% | -1.49% (inactive) | -2.7% (inactive) |
| CCCn1c(SCC(=O)N2CCN(c3ccccc3)CC2)nc2ccccc2c1=O | 117% | 90.5% (inactive) | 117% (inactive) | 70.7% (inactive) | 83.8% (inactive) | 0.045% (inactive) | 83.8% | 83.8% | 8.38% (inactive) | 32.7% (active) |
| CC(C)(C)NC(=O)NC(=O)COc1ccccc1C#N | 104% | 90.5% (inactive) | 104% (inactive) | 108% (inactive) | 106% (inactive) | 25.7% (inactive) | 80.7% | 106% | -6.49% (inactive) | -2.38% (inactive) |
| Cn1c(=O)c2c(nc(NCCc3ccccc3)n2CC(=O)NCCc2ccccc2)n(C)c1=O | 91% | 90.5% (inactive) | 91% (inactive) | 99.9% (inactive) | 79% (inactive) | 8.86% (inactive) | 70.2% | 79% | -1.05% (inactive) | 9.68% (inactive) |
